Assay results taken from ChEMBL document CHEMBL1275433 (Antimicrob Agents Chemother, 2008).
In brackets after ≈: the same amount, converted by molar mass. Activity calls are given as the source filed them. The rule behind the calls is not given here.

Key:
[1] = system: Mycobacterium tuberculosis
[2] = system: Mycobacterium tuberculosis; remark: listed apart in the source
[3] = system: Mycobacterium tuberculosis; remark: listed apart in the source
[4] = system: Mycobacterium tuberculosis; remark: listed apart in the source
[5] = system: Mycobacterium tuberculosis; remark: listed apart in the source
[6] = Inhibition of Mycobacterium tuberculosis DNA gyrase GyrA/GyrB N464S mutant gene
Procedure, shortened: (§1)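 Enzyme unit: protein needed for 50% supercoiling of 0.4 μg relaxed pBR322 DNA in 1 h at 37°C. Wild-type and mutant enzymes assayed in parallel on the same day under identical conditions. Repeated two to four times; representative values reported.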

[7] = system: Mycobacterium tuberculosis; remark: listed apart in the source
[8] = system: Mycobacterium tuberculosis; remark: listed apart in the source
[9] = system: Mycobacterium tuberculosis; remark: listed apart in the source
[10] = Inhibition of Mycobacterium tuberculosis DNA gyrase GyrA/GyrB R447K mutant gene
Procedure, shortened: as §1

[11] = system: Mycobacterium tuberculosis; remark: listed apart in the source
[12] = Inhibition of Mycobacterium tuberculosis DNA gyrase GyrA M74I and A83S mutant/GyrB R447K mutant gene
Procedure, shortened: as §1

[13] = system: Mycobacterium tuberculosis; remark: listed apart in the source
[14] = Inhibition of Mycobacterium tuberculosis DNA gyrase GyrB/GyrA S69V, A71G, E72D, T73V, M74I, N76K, A83S, S84A, I85V, F96W and P101M mutant
Procedure, shortened: as §1

[15] = Inhibition of Mycobacterium tuberculosis DNA gyrase GyrB/GyrA M74I and A83S mutant
Procedure, shortened: as §1

[16] = Inhibition of Mycobacterium tuberculosis DNA gyrase GyrB/GyrA A83S mutant
Procedure, shortened: as §1

[17] = Inhibition of Mycobacterium tuberculosis DNA gyrase GyrB/GyrA A83S, S84A and I85V mutant
Procedure, shortened: as §1

[18] = Inhibition of Mycobacterium tuberculosis DNA gyrase GyrB/GyrA A83S, S84A, I85V, F96W and P101M mutant
Procedure, shortened: as §1

[19] = Inhibition of Mycobacterium tuberculosis DNA gyrase GyrB/GyrA M74I mutant
Procedure, shortened: as §1

[20] = Inhibition of Mycobacterium tuberculosis DNA gyrase GyrA A83S mutant/GyrB R447K mutant gene
Procedure, shortened: as §1

[21] = system: Mycobacterium tuberculosis; assay: Antimicrobial activity against Mycobacterium tuberculosis harboring DNA gyrase GyrA QRDR; format: functional, organism-based
[22] = system: Mycobacterium tuberculosis; assay: Antimicrobial activity against Mycobacterium tuberculosis harboring DNA gyrase GyrB QRDR; format: functional, organism-based

With `COc1c(N2C[C@@H]3CCCN[C@@H]3C2)c(F)cc2c(=O)c(C(=O)O)cn(C3CC3)c12` [MOXIFLOXACIN] the CC25 [1] was 0.5 µM, the CC25 [2] was 1 µM and the CC25 [3] was “inactive”. It also gave a CC25 [4] of 2.5 µM, a CC25 [5] of 1 µM and an IC50 [6] of 7 µM. The CC25 [7] was 0.5 µM, the CC25 [8] was “inactive” and the CC25 [9] was 3.5 µM. It also gave an IC50 [10] of 1 µM, a CC25 [11] of 0.5 µM and an IC50 [12] of 2 µM. The CC25 [13] was “inactive”, the IC50 [14] was “Not Active” and the IC50 [15] was 1 µM.
Work on `CCn1cc(C(=O)O)c(=O)c2ccc(C)nc21` [NALIDIXIC ACID] yielded an IC50 [16] of 950 µM, an IC50 [17] of 2800 µM and an IC50 [6] of 4100 µM. It also gave an IC50 [18] of 1080 µM, an IC50 [10] of 1080 µM and an IC50 [12] of 520 µM. The IC50 [19] was 3450 µM, the IC50 [14] was “Not Active” and the IC50 [20] was 850 µM. The IC50 [15] was 850 µM.
`CC1COc2c(N3CCN(C)CC3)c(F)cc3c(=O)c(C(=O)O)cn1c23` (configuration not stated) [OFLOXACIN] showed a CC25 [1] of 1.5 µM, an IC50 [16] of 7 µM and a CC25 [2] of 3 µM. For the same compound, the CC25 [3] was “inactive”, the CC25 [5] was 3 µM and the IC50 [17] was 8 µM. The IC50 [21] was 10 µg/mL (≈ 27.7 µM), the MIC50 [21] was 1 µg/mL (≈ 2.77 µM) and the IC50 [6] was 20 µM. For the same compound, the CC25 [7] was 1.5 µM, the CC25 [8] was “inactive” and the CC25 [9] was 14 µM. It also gave an IC50 [18] of 7 µM, an IC50 [10] of 7 µM and a CC25 [11] of 0.5 µM. The IC50 [12] was 11 µM, the IC50 [19] was 25 µM and the CC25 [13] was “inactive”. The IC50 [14] was “Not Active”, the IC50 [22] was 10 µg/mL (≈ 27.7 µM) and the MIC50 [22] was 1 µg/mL (≈ 2.77 µM). For the same compound, the IC50 [20] was 4 µM and the IC50 [15] was 3 µM.
Compound `CCn1cc(C(=O)O)c(=O)c2cc(F)c(N3CCNCC3)nc21` [ENOXACIN] has an IC50 [16] of 16 µM, an IC50 [17] of 11 µM and an IC50 [18] of 16 µM. For the same compound, the IC50 [10] was 23 µM, the IC50 [12] was 16 µM and the IC50 [19] was over 160 µM. The IC50 [14] was “Not Active”, the IC50 [20] was 19 µM and the IC50 [15] was 9 µM.
